p97 ATPase inh: human p97 ATPase inhibition; P55072; hit rate 0.42% among 220,000; AID 1481; inhibition, % at 8 µM; recombinant p97 ATPase, Kinase-Glo ATP luminescence, 3 h; in the data active = inhibition above about 15%;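 also: 0% = DMSO vehicle and 100% = wells lacking enzyme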
Mdm2 ligase inh: inhibitors of human Mdm2 E3 ubiquitin ligase; signal enhancement, % at 5 µM; hit rate 0.11% among 210,000; cell-based MDM2 ubiquitination luciferase reporter, 2 h; 0 = plate control, 100 = twice control, blank-subtracted; Q00987;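 active = signal enhancement of 30% or more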;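 also: luminescence tracks abundance of the self-degrading MDM2-luciferase fusion protein; higher signal means inhibition of MDM2 E3 ligase activity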
Target sequence (Q00987 whole entry, looked up, the tested form may be a part): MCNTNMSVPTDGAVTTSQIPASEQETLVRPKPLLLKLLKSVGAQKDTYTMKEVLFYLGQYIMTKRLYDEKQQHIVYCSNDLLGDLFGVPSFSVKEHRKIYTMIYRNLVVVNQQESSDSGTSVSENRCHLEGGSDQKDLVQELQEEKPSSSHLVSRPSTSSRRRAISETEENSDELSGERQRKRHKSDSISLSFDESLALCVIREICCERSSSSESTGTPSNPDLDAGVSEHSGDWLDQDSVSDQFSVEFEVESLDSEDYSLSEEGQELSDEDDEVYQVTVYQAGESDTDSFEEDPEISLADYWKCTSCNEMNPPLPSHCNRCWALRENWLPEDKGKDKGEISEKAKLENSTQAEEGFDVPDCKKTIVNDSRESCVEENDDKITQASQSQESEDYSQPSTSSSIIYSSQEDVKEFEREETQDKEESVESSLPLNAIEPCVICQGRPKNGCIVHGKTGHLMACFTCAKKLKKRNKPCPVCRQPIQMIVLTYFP
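Material: stable MDM2–luciferase fusion reporter cells / Quantity: 2000 cells/well / Dosing: single 5 µM compound dose, 0.2% final DMSO / Buffer or medium: DMEM / Schedule: 4 h cell settling then 2 h compound exposure, 37 °C / Detection: luminescence with SteadyLite reagent, 15 min at room temperature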
ROMK primary: human ROMK K+ channel modulation, primary screen. P48048. Tet-inducible ROMK, thallium flux fluorescence; actives lie on both sides. B-score at 10 µM. hit rate 2% among 130,000;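 active = signal ratio slope over the read window, or its plate-corrected B-score, at least 3 SD from the plate mean, either direction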;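 also: B-score of the F/F0 ratio slope over 7 to 12 s after thallium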
KCC2 mod: modulates chloride dependent transport by human KCC2. Q9H2X9. KCC2 cells, thallium flux FluoZin-2 fluorescence. B-score of Tl+ flux slope (higher = more flux/activation; lower = inhibition) at 10 µM. hit rate 2.2% among 190,000;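 active = thallium flux slope and its plate-corrected score both differing from the plate sample mean at a set confidence after two filtering rounds, in either direction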;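 also: slope of fluorescence scaled to starting intensity during 10 to 20 s after thallium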
PKD1 kinase inh: inhibitors of human PKD1 kinase. Q15139. PKD1 kinase fluorescence polarization assay. inhibition, % (concentration not given with the values). hit rate 0.056% among 200,000. AID 797; in the data active = inhibition above about 50%
Redox H2O2 prof: compounds producing H2O2 with reducing agent – biochemical, NIH compound library profiling, artefact control for MLSCN library redox annotation, primary screen; DTT-dependent redox cycling H2O2, phenol red/HRP absorbance; 100% = 100 µM peroxide control, 0% = buffer; activation, % at 10 µM; hit rate 0.03% among 200,000; AID 878;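 active = activation of at least 50% relative to the plate's high and low controls in the primary single-dose screen; inactive = activation below 50%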;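 also: compound incubated with DTT at 0.8 mM final as the reducing agent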
p97 confirm: human p97 ATPase inhibition, confirmation; shares compounds with p97 ATPase inh; hit rate 44% among 760; AID 1517; inhibition, % at 8 µM; recombinant p97 ATPase, Kinase-Glo ATP luminescence;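 active = percent inhibition of p97 ATPase above a set limit, the primary screen's mean plus 3 SD, cut at about 15% in these data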;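 also: 0% = DMSO wells and 100% = wells lacking p97 protein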
Active calls of the source: *; x = no result given. Compounds with a hit are over-represented: about 3.4% of the library has one in this group of screens.

SMILES	p97 ATPase inh	Mdm2 ligase inh	ROMK primary	KCC2 mod	PKD1 kinase inh	Redox H2O2 prof	p97 confirm
COc1ccc2nc3ccccc3nc2c1N	26*	-26	-0.068	-0.66	x	x	3
CN(CC(=O)Nc1ccncc1)S(=O)(=O)c1ccc(Br)cc1	4	-35	x	-1.2	-6	0	x
N#Cc1c(NC(=O)c2ccc(Br)o2)n(-c2ccccc2)c2nc3ccccc3nc12	47*	-2	-0.57	-4.6	x	x	41*
CCOC(=O)C1(CCOc2ccccc2)CCN(Cc2ccc(COC)o2)CC1	3	-16	-0.28	0.29	3	-1	x
OCC#Cc1ncc(C(F)(F)F)cc1Cl	28*	-23	-1.4	0.0092	-9	-1	33*
O=C(O)CSc1c(-c2ccccc2)[nH]c2ccccc12	16*	-1	x	0.28	-3	0	17*
CCOC(=O)C(C(=O)OCC)N(C#N)c1nc(OC)nc(N(C)C)n1	-4	-17	x	-1.3	-5	-2	x
CC(=O)Nc1cccc(-c2cn3ccc(C)cc3n2)c1	17*	-11	-0.16	0.004	-3	1	21*
CCC(NC(=O)Nc1ccc(O)cc1)(C(F)(F)F)C(F)(F)F	37*	-5	0.0097	x	6	0	5
C=CCN(CC=C)C(=O)Cn1cnc([N+](=O)[O-])n1	7	-4	0.072	0.049	4	0	x
COC(=O)CSC1=C(C#N)C(c2ccc(F)cc2)CC(=O)N1 (stereo not given)	-3	-13	x	0.78	-6	-1	x
Cc1cc(NC(=O)c2ccc3c(c2)OCCO3)ccc1NC(=O)c1cc2ccccc2o1	16*	-11	0.7	-1.4	-7	0	15*
CCn1c(/C=C/N(C(C)=O)c2ccccc2)[n+](CCCS(=O)(=O)[O-])c2cc(Cl)c(Cl)cc21	18*	-14	0.61	x	0	11	5
CNC(=S)NNC(=O)Cc1ccccc1	1	-23	x	x	1	2	x
Cc1nc(NCCCn2ccnc2)c2ccccc2n1	4	-16	-0.53	1.1	-5	0	x
O=[N+]([O-])c1ccc2c(c1)c(-c1ccccc1)nc1nncn12	34*	7	-0.93	-0.64	3	0	4
CCCCn1[nH]c(-c2ccccc2)cc1=O	21*	7	x	0.16	-4	-1	6
COc1ccc(C(=O)N/N=C(\c2ccccc2)c2ccccn2)cc1	-3	-8	0.73	-0.0045	-10	0	x
Cc1ccc(Nc2nc(NCC3CCCO3)nc(N)c2[N+](=O)[O-])cc1C (stereo not given)	8	-3	x	-0.31	-2	0	x
CC(C)(C)OC(=O)NCCc1nnc(SCc2ccccc2)o1	0	-9	x	-1.6	x	x	x
COC(=O)/C=C1/S/C(=N/NC(=O)c2ccc(Cl)cc2Cl)NC1=O	22*	1	x	0.22	x	x	21*
CCOCN(C(=O)Cn1c(COC)nc2ccccc21)c1c(C)cccc1CC	-3	-6	0.59	0.55	3	0	x
COC(=O)C(CCSC)NC(=O)CNC(=O)C1CCCCC1 (stereo not given)	-1	5	x	1.2	-4	-2	x
COC(=O)Cn1c(C)c(C#N)c2ccccc21	2	0	x	-0.94	-2	0	x
Cc1c(NS(=O)(=O)c2ccc(S(=O)(=O)c3ccccc3)s2)c(=O)n(-c2ccccc2)n1C	16*	-5	x	1.1	x	x	17*
COc1ccc(-c2csc(N(Cc3ccco3)C(=O)c3cccs3)n2)cc1	39*	x	x	x	x	x	16*
Cc1cccc(N=C2NC(=O)/C(=C/C=C/c3ccco3)S2)c1C	21*	-12	x	4.3*	4	1	12
S=C1NC2(CCCCC2)NN1c1ccccc1	3	-9	x	x	4	0	x
C#CCOCCOCCOCCNc1nc(N2CCN(C(=O)C(Cc3cc4ccccc4[nH]3)n3cc(C(N)Cc4ccc(O)cc4)nn3)CC2)nc(N2CCN(C(=O)C(Cc3cc4ccccc4[nH]3)n3cc(C(N)Cc4ccc(O)cc4)nn3)CC2)n1 (stereo not given)	22*	x	x	0.35	-1	-1	26*

Compound activity as filed in PubChem.
